Results of several laboratories.
Protocols differ between the studies behind these lines.

Compound	target or system	assay	system	setting	endpoint	result
COc1cccc2c1C(=O)c1c(O)c3c(c(O)c1C2=O)C[C@@](O)(C(=O)CO)C[C@@H]3O[C@H]1C[C@H](N)[C@H](O)[C@H](C)O1	BJ	cell growth or viability	–	–	IC50	0.1 µM
N=C(N)c1ccc(OCCSCCOc2ccc(C(=N)N)cc2)cc1	–	haemolysis	sheep	200 µg/mL, 20 h	haemolysis	0%
C[C@H](Cn1cnc2c(N)ncnc21)OCP(=O)(O)O	MT4	cell growth or viability, MTT	–	5 days	CC50	6.73 mg/L
COc1cc(/C=C/C(=O)OCCCc2ccc(O[C@H](COC(=O)/C=C/c3ccc(O)c(OC)c3)[C@@H](OC)c3ccc(O)c(OC)c3)c(OC)c2)ccc1O	MT4	cell growth or viability	–	72 h	CC50	> 10 µM
Cc1ccnc2c1NC(=O)c1cccnc1N2C1CC1	MT4	cell growth or viability, MTT	–	5 days	CC50	0.82 mg/L
N=C(N)c1ccc(OCCCCCCCOc2ccc(C(=N)N)cc2)cc1	–	haemolysis	sheep	200 µg/mL, 20 h	haemolysis	9.2%
O=c1ccn([C@@H]2C=C[C@@]3(CO)C[C@@H]23)c(=O)[nH]1	MT4	cell growth or viability, MTT	–	5 days	CC50	> 100 mg/L
Cc1ncsc1-c1ccc(CNC(=O)[C@@H]2C[C@@H](O)CN2C(=O)[C@@H](NC(=O)CCCCCCCCCCNC(=O)O[C@H]2C[C@@H](C)C=C3C=C[C@H](C)[C@H](CC[C@@H]4C[C@@H](O)CC(=O)O4)[C@H]32)C(C)(C)C)cc1	–	metabolic stability	mouse, liver microsomes	1 µM, 5 min, pH 7.4	compound remaining	41.2%
N=C(N)c1ccc(OCc2ccc(COc3ccc(C(=N)N)cc3)cc2)cc1	–	haemolysis	sheep	200 µg/mL, 20 h	haemolysis	0.4%
Cc1ccc2c(c1)nc(/C=C/c1cccc3cccnc13)n2-c1ccccc1	–	metabolic stability	rat, liver microsomes	1.5 µM, 45 min	compound remaining	17.8%
CON=C(N)c1ccc(-c2ccc(-c3ccc(C(N)=NOC)cc3)o2)cc1	Cytochrome P450 2J2 (CYP2J2, Homo sapiens, UniProt P51589)	enzyme activity, substrate	–	–	Km	0.9 µM
N=C(N)c1ccccc1OCc1cccc(COc2ccccc2C(=N)N)c1	–	haemolysis	sheep	200 µg/mL, 1 h	haemolysis	0%
C=C(CCO)Cn1cnc2c(=O)[nH]c(N)nc21	MT4	cell growth or viability, MTT	–	7 days	CC50	> 100 µM
Nc1ncnc2c1ncn2[C@@H]1C=C[C@@]2(CO)C[C@@H]12	MT4	cell growth or viability, MTT	–	5 days	CC50	> 100 mg/L
CC(=O)Nc1nnc(N2CCN([C@@H](C)c3ccc4c(c3)OCO4)CC2)s1	–	–	dog, plasma	1 µM	fraction unbound	0.125
